According to ChEMBL document CHEMBL3593206, “SAR Studies of Exosite-Binding Substrate-Selective Inhibitors of A Disintegrin And Metalloprotease 17 (ADAM17) and Application as Selective in Vitro Probes” (J Med Chem, 2015):
pIC50: −log10 of the molar value. One block for each compound: values may come before it.

How the values were obtained:
[1] = target: T1, Disintegrin and metalloproteinase domain-containing protein 17 (Homo sapiens, UniProt P78536); test: Inhibition of ADAM17 (unknown origin) preincubated for 30 mins followed by substrate addition measured every 30 mins for 2 hrs by fluorescence assay
Method in brief: (§1)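 Enzyme at 30 nM (3× solution) in 10 mM Hepes, 0.001% Brij-35, pH 7.5. Inhibitor series of 10 points, 1:3, from 300 μM, preincubated 30 min at RT. Glycosylated substrate added from a 30 μM 3× solution. Fluorescence (ex 360/em 460 nm) read every 30 min for 2 h. Inhibition taken from hydrolysis rates against substrate-only and substrate-plus-enzyme wells.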

[2] = target: T2, Disintegrin and metalloproteinase domain-containing protein 10 (Homo sapiens, UniProt O14672); test: Inhibition of ADAM10 (unknown origin) preincubated for 30 mins followed by substrate addition measured every 30 mins for 2 hrs by fluorescence assay; method in brief: as §1
T2 sequence (O14672 whole entry): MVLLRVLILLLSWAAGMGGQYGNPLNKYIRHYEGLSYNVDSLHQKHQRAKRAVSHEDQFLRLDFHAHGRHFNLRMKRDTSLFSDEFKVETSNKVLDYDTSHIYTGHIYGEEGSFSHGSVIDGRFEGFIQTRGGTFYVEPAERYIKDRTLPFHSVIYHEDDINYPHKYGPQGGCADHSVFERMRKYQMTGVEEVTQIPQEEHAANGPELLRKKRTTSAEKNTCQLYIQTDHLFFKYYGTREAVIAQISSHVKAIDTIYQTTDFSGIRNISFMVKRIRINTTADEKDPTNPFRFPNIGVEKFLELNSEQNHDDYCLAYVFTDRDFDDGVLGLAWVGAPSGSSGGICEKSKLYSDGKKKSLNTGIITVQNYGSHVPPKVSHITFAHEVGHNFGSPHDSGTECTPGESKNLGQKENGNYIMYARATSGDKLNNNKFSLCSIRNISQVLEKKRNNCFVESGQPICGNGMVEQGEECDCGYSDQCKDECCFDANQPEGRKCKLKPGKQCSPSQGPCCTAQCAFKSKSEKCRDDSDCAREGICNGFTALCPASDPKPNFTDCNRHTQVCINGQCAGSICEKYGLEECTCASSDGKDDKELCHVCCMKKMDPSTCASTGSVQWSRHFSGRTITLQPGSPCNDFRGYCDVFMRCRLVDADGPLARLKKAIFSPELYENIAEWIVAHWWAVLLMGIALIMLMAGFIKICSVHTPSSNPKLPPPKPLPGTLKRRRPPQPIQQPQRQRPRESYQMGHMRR

[3] = target: T1, Disintegrin and metalloproteinase domain-containing protein 17; test: Inhibition of ADAM17 in human THP1 cells assessed as inhibition of LPS-stimulated TNFalpha cleavage at 25 uM after 1 hr by AlphaScreen assay relative to control; type: cell-based; conditions: THP-1
Method in brief: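 THP-1 cells grown in RPMI 1640 with 10% FBS and 0.05 mM 2-mercaptoethanol; 3000 cells per well. Compound given in 3% DMSO for 1 h, then LPS added (1 μg/mL final) and cells incubated overnight at 37 °C. TNFα detected by AlphaScreen using anti-TNFα acceptor beads and streptavidin donor beads, each step 1 h in the dark at RT.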

[4] = target: T3, Disintegrin and metalloproteinase domain-containing protein 10 (Homo sapiens) (UniProt O14672); test: Inhibition of ADAM10 in HTSMC assessed as inhibition of PMA-stimulated release of CXCL16 at 10 uM preincubated for 30 mins followed by PMA challenge measured after 4 to 24 hrs by ELISA
T3 sequence (whole entry): T2 sequence (O14672 whole entry)

[5] = target: T4, Matrix metalloproteinase-14 (Homo sapiens, UniProt P50281); test: Inhibition of MMP14 (unknown origin) using Mca-KLPGL-Dnp-AR as substrate at 100 uM preincubated for 30 mins followed by substrate addition measured after 1 hr by fluorescence assay relative to control
Neutrophil collagenase [6] = target: T5, Neutrophil collagenase (Homo sapiens, UniProt P22894); test: Inhibition of MMP8 (unknown origin) using Mca-KLPGL-Dnp-AR as substrate at 100 uM preincubated for 30 mins followed by substrate addition measured after 1 hr by fluorescence assay relative to control
Method in brief: (§2)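 Inhibitor as 10-point 1:3 dilutions from 300 μM, 30 min at RT. Substrate added from a 30 μM 3× solution. Single fluorescence read (ex 324/em 393 nm) after 1 h at RT.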
Target sequence in this assay (P22894 101-467 limits assumed): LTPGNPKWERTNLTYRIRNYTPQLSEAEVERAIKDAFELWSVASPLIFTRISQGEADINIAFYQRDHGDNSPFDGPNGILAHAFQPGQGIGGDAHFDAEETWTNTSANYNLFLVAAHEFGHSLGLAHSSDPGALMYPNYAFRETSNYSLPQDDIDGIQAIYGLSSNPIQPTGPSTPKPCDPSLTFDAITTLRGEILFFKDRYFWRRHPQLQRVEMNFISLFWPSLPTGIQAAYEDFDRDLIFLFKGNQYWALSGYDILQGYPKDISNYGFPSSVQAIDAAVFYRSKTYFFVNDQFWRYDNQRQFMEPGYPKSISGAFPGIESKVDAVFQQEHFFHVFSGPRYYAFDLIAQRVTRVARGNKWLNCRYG

HepG2 = test: Cytotoxicity against human HepG2 cells assessed as inhibition of cell viability up to 33 uM after 72 hrs by CellTiter-Glo assay; type: cell-based; conditions: hepg2, 72 h
[7] = target: T6, 72 kDa type IV collagenase (Homo sapiens, UniProt P08253); test: Inhibition of MMP2 (unknown origin) using Mca-KLPGL-Dnp-AR as substrate at 100 uM preincubated for 30 mins followed by substrate addition measured after 1 hr by fluorescence assay relative to control; method in brief: as §2
Target sequence in this assay (P08253 110-660 limits assumed): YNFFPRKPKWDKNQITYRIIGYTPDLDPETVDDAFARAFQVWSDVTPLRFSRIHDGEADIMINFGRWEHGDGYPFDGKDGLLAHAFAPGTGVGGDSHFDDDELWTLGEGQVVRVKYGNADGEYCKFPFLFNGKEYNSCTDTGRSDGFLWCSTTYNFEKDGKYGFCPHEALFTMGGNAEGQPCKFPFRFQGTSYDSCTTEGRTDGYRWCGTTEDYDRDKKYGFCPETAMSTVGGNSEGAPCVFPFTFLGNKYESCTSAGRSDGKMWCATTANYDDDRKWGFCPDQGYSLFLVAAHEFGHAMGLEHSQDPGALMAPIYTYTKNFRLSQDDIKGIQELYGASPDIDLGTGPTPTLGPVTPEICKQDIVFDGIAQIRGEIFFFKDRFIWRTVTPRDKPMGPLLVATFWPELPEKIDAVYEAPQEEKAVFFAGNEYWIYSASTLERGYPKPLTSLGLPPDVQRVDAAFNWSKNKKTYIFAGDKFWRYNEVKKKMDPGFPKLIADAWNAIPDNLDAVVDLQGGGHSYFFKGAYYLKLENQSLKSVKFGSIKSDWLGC

[8] = target: T7, Matrix metalloproteinase-9 (Homo sapiens, UniProt P14780); test: Inhibition of MMP9 (unknown origin) using Mca-KLPGL-Dnp-AR as substrate at 100 uM preincubated for 30 mins followed by substrate addition measured after 1 hr by fluorescence assay relative to control; method in brief: as §2
[9] = target: T3, Disintegrin and metalloproteinase domain-containing protein 10 (Homo sapiens); test: Inhibition of ADAM10 in human A549 cells assessed as inhibition of betacellulin shedding at 40 uM after 1 hr by ELISA; type: cell-based
Method in brief: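 A549 cells were tested for betacellulin shedding at 40 μM, with Marimastat at 10 μM as control.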

[10] = target: T1, Disintegrin and metalloproteinase domain-containing protein 17; test: Inhibition of ADAM17 in human A549 cells assessed as inhibition of PMA-stimulated heregulin shedding at 40 uM incubated for 1 hr followed by PMA stimulation measured after 1 hr; type: cell-based
Method in brief: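 Heregulin shedding in A549 cells, with all compounds tested at 40 μM.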

[11] = target: T3, Disintegrin and metalloproteinase domain-containing protein 10 (Homo sapiens); test: Inhibition of ADAM10 (unknown origin) at 100 uM preincubated for 30 mins followed by substrate addition measured every 30 mins for 2 hrs by fluorescence assay relative to control; method in brief: as §1
[12] = target: T1, Disintegrin and metalloproteinase domain-containing protein 17; test: Inhibition of ADAM17 (unknown origin) at 100 uM preincubated for 30 mins followed by substrate addition measured every 30 mins for 2 hrs by fluorescence assay relative to control; method in brief: as §1
A549 = test: Cytotoxicity against human A549 cells assessed as inhibition of cell viability up to 33 uM after 72 hrs by CellTiter-Glo assay; type: cell-based; conditions: a549, 72 h
[13] = target: T1, Disintegrin and metalloproteinase domain-containing protein 17; test: Inhibition of ADAM17 in human A549 cells assessed as effect on PMA-stimulated TGFalpha shedding up to 100 uM preincubated for 1 hr followed by PMA stimulation measured after 1 hr by ELISA; type: cell-based
Method in brief: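 TGFα shedding from PMA-treated A549 cells tested up to 100 μM. Marimastat at 10 μM served as control, with a non-PMA-treated control included; soluble TGFα measured in the supernatant.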

MDA-MB-231 = test: Cytotoxicity against human MDA-MB-231 cells assessed as inhibition of cell viability up to 33 uM after 72 hrs by CellTiter-Glo assay; type: cell-based; conditions: mda-mb-231, 72 h
[14] = target: T3, Disintegrin and metalloproteinase domain-containing protein 10 (Homo sapiens); test: Inhibition of ADAM10 in HTSMC assessed as inhibition of constitutive release of fractalkine/CX3CL1 at 10 uM preincubated for 30 mins measured after 4 to 24 hrs by ELISA
[15] = target: T4, Matrix metalloproteinase-14; test: Inhibition of MMP14 (unknown origin) using Mca-KLPGL-Dnp-AR as substrate preincubated for 30 mins followed by substrate addition measured after 1 hr by fluorescence assay; method in brief: as §2
[16] = target: T6, 72 kDa type IV collagenase; test: Inhibition of MMP2 (unknown origin) using Mca-KLPGL-Dnp-AR as substrate preincubated for 30 mins followed by substrate addition measured after 1 hr by fluorescence assay; method in brief: as §2
Target sequence in this assay (P08253 whole entry): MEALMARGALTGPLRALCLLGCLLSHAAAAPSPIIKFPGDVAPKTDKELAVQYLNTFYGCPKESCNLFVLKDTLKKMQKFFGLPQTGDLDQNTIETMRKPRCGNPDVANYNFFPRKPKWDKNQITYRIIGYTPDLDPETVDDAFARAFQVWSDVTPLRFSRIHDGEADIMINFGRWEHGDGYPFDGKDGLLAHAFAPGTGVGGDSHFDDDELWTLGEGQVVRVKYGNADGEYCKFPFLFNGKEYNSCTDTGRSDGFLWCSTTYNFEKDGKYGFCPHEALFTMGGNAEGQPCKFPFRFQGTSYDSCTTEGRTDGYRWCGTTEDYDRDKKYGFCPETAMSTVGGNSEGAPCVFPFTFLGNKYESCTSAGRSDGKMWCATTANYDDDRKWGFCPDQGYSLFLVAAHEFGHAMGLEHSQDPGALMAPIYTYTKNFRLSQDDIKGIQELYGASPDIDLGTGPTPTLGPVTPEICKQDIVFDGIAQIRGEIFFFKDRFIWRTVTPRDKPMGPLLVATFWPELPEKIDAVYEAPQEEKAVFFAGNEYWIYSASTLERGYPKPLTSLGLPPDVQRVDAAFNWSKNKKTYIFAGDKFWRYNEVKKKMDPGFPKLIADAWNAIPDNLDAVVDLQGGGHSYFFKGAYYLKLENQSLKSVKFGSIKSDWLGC

[17] = Cytotoxicity against CHOK1 cells assessed as inhibition of cell viability up to 33 uM after 72 hrs by CellTiter-Glo assay; type: cell-based, Cricetulus griseus; conditions: chinese hamster, cho-k1, 72 h
[18] = target: T1, Disintegrin and metalloproteinase domain-containing protein 17; test: Inhibition of ADAM17 in HTSMC assessed as inhibition of LPS-stimulated IL-8 shedding at 10 uM preincubated for 30 mins followed by LPS challenge measured after 4 to 24 hrs by ELISA
Method in brief: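 HTSMCs stimulated with LPS for IL-8 release; compounds at 10 μM. Mean ± SEM, n = 3 from three independent experiments; one-way ANOVA with Dunnett post hoc test.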

Neutrophil collagenase [19] = target: T5, Neutrophil collagenase; test: Inhibition of MMP8 (unknown origin) using Mca-KLPGL-Dnp-AR as substrate preincubated for 30 mins followed by substrate addition measured after 1 hr by fluorescence assay; method in brief: as §2
Target sequence in this assay (P22894 whole entry): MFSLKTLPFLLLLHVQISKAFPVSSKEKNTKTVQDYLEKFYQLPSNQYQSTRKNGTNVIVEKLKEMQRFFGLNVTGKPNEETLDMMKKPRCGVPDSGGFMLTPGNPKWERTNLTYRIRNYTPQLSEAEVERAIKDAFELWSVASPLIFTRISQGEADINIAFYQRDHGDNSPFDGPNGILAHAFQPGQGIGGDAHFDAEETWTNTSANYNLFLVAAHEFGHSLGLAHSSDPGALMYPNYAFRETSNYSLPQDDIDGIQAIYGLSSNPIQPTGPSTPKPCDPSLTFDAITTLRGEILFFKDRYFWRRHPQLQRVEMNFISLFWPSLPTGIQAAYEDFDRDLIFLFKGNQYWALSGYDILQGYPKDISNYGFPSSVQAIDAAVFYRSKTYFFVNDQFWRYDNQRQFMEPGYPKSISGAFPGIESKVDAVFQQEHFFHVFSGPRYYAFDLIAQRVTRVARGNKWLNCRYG

[20] = target: T7, Matrix metalloproteinase-9; test: Inhibition of MMP9 (unknown origin) using Mca-KLPGL-Dnp-AR as substrate preincubated for 30 mins followed by substrate addition measured after 1 hr by fluorescence assay; method in brief: as §2

T1 sequence (P78536 whole entry, the tested form may be a part): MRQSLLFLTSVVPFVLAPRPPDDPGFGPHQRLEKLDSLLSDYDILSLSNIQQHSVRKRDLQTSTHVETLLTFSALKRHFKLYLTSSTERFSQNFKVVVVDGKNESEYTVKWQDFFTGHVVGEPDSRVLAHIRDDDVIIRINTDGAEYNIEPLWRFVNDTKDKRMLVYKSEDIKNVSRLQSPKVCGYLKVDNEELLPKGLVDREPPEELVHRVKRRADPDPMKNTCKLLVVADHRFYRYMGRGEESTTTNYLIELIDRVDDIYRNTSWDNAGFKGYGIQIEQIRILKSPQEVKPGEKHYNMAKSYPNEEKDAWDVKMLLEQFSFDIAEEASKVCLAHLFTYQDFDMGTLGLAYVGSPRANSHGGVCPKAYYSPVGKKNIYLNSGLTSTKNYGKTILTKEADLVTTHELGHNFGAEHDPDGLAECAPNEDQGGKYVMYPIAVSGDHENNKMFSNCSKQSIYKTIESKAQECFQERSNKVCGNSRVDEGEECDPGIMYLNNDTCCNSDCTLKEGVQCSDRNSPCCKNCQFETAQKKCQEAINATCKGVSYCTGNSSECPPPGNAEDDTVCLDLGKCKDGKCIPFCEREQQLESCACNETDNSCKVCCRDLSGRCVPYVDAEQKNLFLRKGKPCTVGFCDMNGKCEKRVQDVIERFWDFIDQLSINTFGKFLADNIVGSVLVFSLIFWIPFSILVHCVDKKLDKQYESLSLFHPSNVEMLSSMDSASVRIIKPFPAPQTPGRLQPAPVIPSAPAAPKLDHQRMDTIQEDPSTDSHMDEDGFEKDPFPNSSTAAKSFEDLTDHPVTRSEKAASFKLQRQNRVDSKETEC
T7 sequence (P14780 whole entry, the tested form may be a part): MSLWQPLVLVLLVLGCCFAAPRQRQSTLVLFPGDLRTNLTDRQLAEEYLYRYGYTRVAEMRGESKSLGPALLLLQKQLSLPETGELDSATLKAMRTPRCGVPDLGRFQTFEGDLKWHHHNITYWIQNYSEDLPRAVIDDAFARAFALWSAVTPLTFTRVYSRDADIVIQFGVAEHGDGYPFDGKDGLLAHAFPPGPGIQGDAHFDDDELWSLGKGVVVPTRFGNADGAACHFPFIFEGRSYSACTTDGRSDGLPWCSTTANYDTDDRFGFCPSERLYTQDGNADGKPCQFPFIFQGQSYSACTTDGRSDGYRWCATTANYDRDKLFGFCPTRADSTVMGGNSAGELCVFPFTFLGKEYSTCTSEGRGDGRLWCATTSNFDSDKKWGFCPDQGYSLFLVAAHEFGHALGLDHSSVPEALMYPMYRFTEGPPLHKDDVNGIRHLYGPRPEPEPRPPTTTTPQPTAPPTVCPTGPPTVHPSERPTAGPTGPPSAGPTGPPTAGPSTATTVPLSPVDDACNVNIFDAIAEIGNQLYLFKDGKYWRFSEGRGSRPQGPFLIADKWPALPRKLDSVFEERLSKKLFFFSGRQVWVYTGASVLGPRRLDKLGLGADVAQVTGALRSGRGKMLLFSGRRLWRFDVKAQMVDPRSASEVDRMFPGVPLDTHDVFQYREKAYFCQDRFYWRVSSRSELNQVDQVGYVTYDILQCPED

- pIC50 [1]: 5.00
- pIC50 [2]: < 4.00
Structure (SMILES): CCC[C@H]1CNC(=O)C(=O)N1C[C@@H]1CCCN1C[C@H](Cc1ccc(O)cc1)N1C[C@H](Cc2ccc3ccccc3c2)N(CCC23CC4CC(CC(C4)C2)C3)C(=O)C1=O

- pIC50 [1]: 5.08
- pIC50 [2]: < 4.00
Structure (SMILES): O=C1NC[C@@H](Cc2ccc3ccccc3c2)N(C[C@@H]2CCCN2C[C@H](Cc2ccc(O)cc2)N2C[C@H](Cc3ccc4ccccc4c3)N(CCC34CC5CC(CC(C5)C3)C4)C(=O)C2=O)C1=O

- pIC50 [1]: 5.27
- pIC50 [2]: < 4.00
Structure (SMILES): CCC[C@H]1CNC(=O)C(=O)N1C[C@@H]1CCCN1C[C@H](Cc1ccc(O)cc1)N1C[C@@H](Cc2ccc(O)cc2)N(CCC23CC4CC(CC(C4)C2)C3)C(=O)C1=O

- pIC50 [1]: 5.10
- pIC50 [2]: < 4.00
Structure (SMILES): CCC[C@H]1CNC(=O)C(=O)N1C[C@@H]1CCCN1C[C@H](Cc1ccc(O)cc1)N1C[C@@H](Cc2ccc3ccccc3c2)N(CCC23CC4CC(CC(C4)C2)C3)C(=O)C1=O

- pIC50 [1]: 4.82
- pIC50 [2]: < 4.00
Structure (SMILES): CCC[C@H]1CNC(=O)C(=O)N1C[C@@H]1CCCN1C[C@H](Cc1ccc(O)cc1)N1C[C@H](Cc2ccc(O)cc2)N(CC(CC)c2ccccc2)C(=O)C1=O (some centres undefined)

- pIC50 [1]: 5.09
- pIC50 [2]: < 4.00
Structure (SMILES): O=C1NC[C@@H](Cc2ccc3ccccc3c2)N(C[C@@H]2CCCN2C[C@H](Cc2ccc(O)cc2)N2C[C@H](Cc3ccc(O)cc3)N(CCC34CC5CC(CC(C5)C3)C4)C(=O)C2=O)C1=O

- pIC50 [1]: 4.54
- pIC50 [2]: < 4.00
Structure (SMILES): CCC[C@H]1CNC(=O)C(=O)N1C[C@@H]1CCCN1C[C@H](Cc1ccc(O)cc1)N1C[C@H](Cc2ccc(O)cc2)N(CC2CCCCC2)C(=O)C1=O

- pIC50 [1]: 4.03
- pIC50 [2]: < 4.00
Structure (SMILES): CCC[C@H]1CNC(=O)C(=O)N1C[C@@H]1CCCN1C[C@H](Cc1ccc(O)cc1)N1C[C@H](Cc2ccc(O)cc2)N(CC2CCC2)C(=O)C1=O

- inhibition [3]: 44%
- inhibition [4]: 0%
- inhibition [5]: 0%
- pIC50 [1]: 4.96
- inhibition (Neutrophil collagenase [6]): 0%
- inhibition [7]: 0%
- inhibition [8]: 0%
- inhibition [9]: 0%
- inhibition [10]: 0%
- inhibition [11]: 0%
- pIC50 [2]: < 4.00
- inhibition [12]: 100%
- inhibition [13]: 0%
- inhibition [14]: 0%
- pIC50 [15]: < 4.00
- pIC50 [16]: < 4.00
- inhibition [18]: 62%
- pIC50 (Neutrophil collagenase [19]): < 4.00
- pIC50 [20]: < 4.00
Structure (SMILES): O=C1NC[C@H](Cc2ccccc2)N(C[C@@H]2CCCN2C[C@H](Cc2ccccc2)N2C[C@H](Cc3ccc(O)cc3)N(CCC34CC5CC(CC(C5)C3)C4)C(=O)C2=O)C1=O
- Activity (HepG2): Non-toxic
- Activity (A549): Non-toxic
- Activity (MDA-MB-231): Non-toxic
- Activity [17]: Non-toxic
